Experimental data taken from ChEMBL document CHEMBL1145895, “A new generation of N-aryl-N'-(1-alkyl-2-chloroethyl)ureas as microtubule disrupters: synthesis, antiproliferative activity, and beta-tubulin alkylation kinetics” (J Med Chem, 2003).

What was measured:
Assay type in all cases: functional, cell-based
L1210 = assay: In vitro cytotoxic activity required to inhibit murine lymphocytotic leukemia L1210 cell line; conditions: Mus musculus
In short: (§1)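 Alamar Blue viability assay. (1-5) × 10³ cells were seeded in RPMI 1640 with 10% bovine calf serum and preincubated 24 h. Increasing drug concentrations from DMSO stocks were added (final DMSO 0.5%) and cells incubated 72 h at 37 °C. Fluorescence read at ex 485/em 590 nm. IC50 is the dose inhibiting growth by 50%, mean of at least three independent determinations.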

K562 = assay: In vitro cytotoxic activity required to inhibit human chronic myelogenous leukemia K-562 cell line; in short: as §1
MCF7 = assay: In vitro cytotoxic activity required to inhibit human estrogen-sensitive breast adenocarcinoma MCF-7 cell line; in short: as §1
T-24 = assay: In vitro cytotoxic activity required to inhibit human bladder carcinoma T24 cell line; in short: as §1
HT-29 = assay: In vitro cytotoxic activity required to inhibit human colon adenocarcinoma HT-29 cell line; in short: as §1
B16 = assay: In vitro cytotoxic activity required to inhibit murine melanoma B16 cell line; conditions: Mus musculus; in short: as §1
CHO-VV 3-2 = assay: Cytotoxic activity on colchicine-resistant CHO-VV 3-2 cell line expressing mutated tubulin; conditions: Cricetulus griseus; in short: as §1
CHO-TAX 5-6 = assay: Cytotoxic activity on paclitaxel-resistant CHO-TAX 5-6 cell line expressing mutated tubulin; conditions: Cricetulus griseus; in short: as §1
CHO = assay: Cytotoxic activity on wild type CHO10001 cell line expressing mutated tubulin; conditions: Cricetulus griseus; in short: as §1

Compound | IC50 (L1210) [µM] | IC50 (K562) [µM] | IC50 (MCF7) [µM] | IC50 (T-24) [µM] | IC50 (HT-29) [µM] | IC50 (B16) [µM] | IC50 (CHO-VV 3-2) [µM] | IC50 (CHO-TAX 5-6) [µM] | IC50 (CHO) [µM]
CCC(C)c1ccc(NC(=O)NCCCl)cc1 (centres undefined) | 2 | 2 | 5.2 | 3.7 | 1.8 | 5 |  |  | 
C[C@@H](CCl)NC(=O)Nc1ccc(C(C)(C)C)cc1 | 12 | 47 | 84 | 41 | 48 | 35 | 53 | 53 | 56
CC(C)(C)c1ccc(NC(=O)NCCCl)cc1 | 3.3 | 3.6 | 11 | 6.3 | 4 | 8 | 13 | 3.1 | 7.6
CCC(C)c1ccc(NC(=O)N[C@H](C)CCl)cc1 (some centres undefined) | 1.7 | 2 | 4.8 | 3.4 | 1.9 | 4.2 |  |  | 
O=C(NCCCl)Nc1ccc2ccccc2c1 | 2.9 | 2.5 | 7.3 |  | 2.6 | 6.3 |  |  | 
C[C@@H](CCl)NC(=O)Nc1ccc2c(c1)CCC2 | 41 | 91 | > 100 | 92 | > 100 | > 100 |  |  | 
C[C@H](CCl)NC(=O)Nc1ccc(C(C)(C)C)cc1 | 3.4 | 3.8 | 10 | 7 | 3.9 | 8.5 | 15 | 3.6 | 8.1
CC[C@@H](CCl)NC(=O)Nc1ccc(C(C)C)cc1 | 24 | 28 | 72 | 57 | 51 | 46 |  |  | 
CC[C@H](CCl)NC(=O)Nc1ccc(C(C)(C)C)cc1 | 17 | 28 | 52 | 28 | 25 | 27 |  |  | 
C[C@@H](CCl)NC(=O)Nc1ccc(I)cc1 | 47 | 43 | 93 | 59 | 76 | 93 | 51 | 54 | 58
CC[C@@H](CCl)NC(=O)Nc1ccc(C(C)(C)C)cc1 | 17 | 26 | 60 | 29 | 24 | 27 |  |  | 
CCC(C)c1ccc(NC(=O)N[C@H](CC)CCl)cc1 (some centres undefined) | 11 | 19 | 38 | 28 | 20 | 20 |  |  | 
C[C@H](CCl)NC(=O)Nc1ccc(I)cc1 | 0.8 | 1 | 3.2 | 1.8 | 1.3 | 2.1 | 4.7 | 0.7 | 2.3
CC(C)c1ccc(NC(=O)N[C@H](C)CCl)cc1 | 0.9 | 0.9 | 2.9 | 1.9 | 1 | 2.3 |  |  | 
CC(C)c1ccc(NC(=O)N[C@@H](C)CCl)cc1 | 28 | 33 | > 100 | 54 | 65 | 46 |  |  | 
O=C(NCCCl)Nc1ccc(I)cc1 | 3.6 | 6.2 | 23 | 12 | 6 | 16 | 23 | 6.1 | 15
C[C@@H](CCl)NC(=O)Nc1ccc2c(c1)Cc1ccccc1-2 | 17 | 19 | 29 | 27 | 28 | 30 |  |  | 
CC(C)c1ccc(NC(=O)NCCCl)cc1 | 2 | 1.9 | 4.7 | 3.6 | 2.3 | 4.7 |  |  | 
CC[C@@H](CCl)NC(=O)Nc1ccc(I)cc1 | 90 | 63 | 80 | 67 | 79 | 89 |  |  | 
CC[C@H](CCl)NC(=O)Nc1ccc(I)cc1 | 87 | 31 | 52 | 46 | 34 | 49 |  |  | 
CCC(C)c1ccc(NC(=O)N[C@@H](CC)CCl)cc1 (some centres undefined) | 12 | 27 | 51 | 38 | 28 | 27 |  |  | 
C[C@H](CCl)NC(=O)Nc1ccc2c(c1)CCC2 | 4.2 | 5 | 11 | 7.4 | 6.4 | 11 |  |  | 
C[C@@H](CCl)NC(=O)Nc1ccc2ccccc2c1 | 20 | 63 | > 100 | 71 | 86 | > 100 |  |  | 
C[C@H](CCl)NC(=O)Nc1ccc2c(c1)Cc1ccccc1-2 | 4.2 | 5.1 | 10 | 7.4 | 6.6 | 9.3 |  |  | 
CCC(C)c1ccc(NC(=O)N[C@@H](C)CCl)cc1 (some centres undefined) | 18 | 34 | 63 | 35 | 39 | 33 |  |  | 
C[C@H](CCl)NC(=O)Nc1ccc2ccccc2c1 | 1.7 | 2.3 | 6 | 4 | 2.3 | 4.5 |  |  | 
CC[C@H](CCl)NC(=O)Nc1ccc(C(C)C)cc1 | 14 | 19 | 55 | 32 | 28 | 33 |  |  | 
